# In ChEMBL document CHEMBL5724801, “EUbOPEN Chemogenomics Library - Multiplex” (2024):
# Values joined by “and” are separate entries in the source; they are usually repeats but may differ in a detail not shown here. Identical values can stand only once.
# Tested on: U2OS
# Assay: Multiplex assay against U2OS
# Assay type: toxicity, cell-based
# Conditions: human, 12 h, 1 µM, compound concentration 1 uM
# Procedure, shortened: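 Cells were classed with CellPathfinder machine-learning gating, first as Hoechst high-intensity objects or normal cells, then (normal cells) as healthy, pyknosed or fragmented nuclei, and finally (pyknosed cells) as mitotic or apoptotic. Staining of live cells at seeding used Hoechst33342, BioTracker Green Microtubule Cytoskeleton Dye, MitoTracker Red and Annexin V Alexa Fluor 680, with imaging on a CQ1 microscope at 37°C and 5% CO2 after compound addition. Tubulin, mitochondrial-mass and membrane-permeability phenotypes are per cents of healthy-nucleus cells.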
SMILES,Population Apoptotic (%),Population Fragmented Nuclei (%),Population Healthy Nuclei (%),Population Hoechst High Intensity Objects (%),Population Membrane Permeable-Phenotype (%),Population Mitochondria Different-Phenotype (%),Population Mitotic Cells (%),Population Normal (%),Population Pyknosed Nuclei (%),Population Tubulin-Different-Phenotype (%)
Oc1c(CN2CCN(c3ccccn3)CC2)cc(Cl)c2cccnc12,95% and 100%,24% and 16%,64% and 78%,1%,3% and 13%,1% and 4%,4% and 0%,98%,10% and 5%,2% and 8%
Cc1cnc(-c2cc(N3CCN(C(=O)CCS(C)(=O)=O)CC3)ncc2Cl)c(C)c1,86% and 100%,37% and 18%,54% and 73%,2% and 1%,10%,1% and 7%,13% and 0%,97% and 98%,8%,2% and 7%
CCc1cc2cc(NS(=O)(=O)c3ccc(C#N)cc3)ccc2n(CC)c1=O,88% and 100%,30% and 26%,60% and 70%,3% and 1%,4% and 8%,2%,11% and 0%,96% and 98%,9% and 3%,2% and 7%
Cc1nc2ccc(Oc3ccc(F)cc3)cc2c(=O)n1C[C@H]1CCCN(C(C)C)C1.Cl,83% and 60%,25% and 14%,64% and 81%,3% and 1%,9% and 17%,3% and 7%,16% and 40%,96% and 98%,10% and 4%,7% and 9%

# Same assay, conditions: human, 12 h, 1 µM, compound concentration 1 uM
row,SMILES,Total Cell Count
1,Oc1c(CN2CCN(c3ccccn3)CC2)cc(Cl)c2cccnc12,237 and 93
2,Cc1cnc(-c2cc(N3CCN(C(=O)CCS(C)(=O)=O)CC3)ncc2Cl)c(C)c1,183 and 111
3,CCc1cc2cc(NS(=O)(=O)c3ccc(C#N)cc3)ccc2n(CC)c1=O,286 and 113
4,Cc1nc2ccc(Oc3ccc(F)cc3)cc2c(=O)n1C[C@H]1CCCN(C(C)C)C1.Cl,244 and 125

# Same assay, conditions: human, 12 h, 10 µM, compound concentration 10 uM
SMILES,Population Apoptotic (%),Population Fragmented Nuclei (%),Population Healthy Nuclei (%),Population Hoechst High Intensity Objects (%),Population Membrane Permeable-Phenotype (%),Population Mitochondria Different-Phenotype (%),Population Mitotic Cells (%),Population Normal (%),Population Pyknosed Nuclei (%),Population Tubulin-Different-Phenotype (%)
Oc1c(CN2CCN(c3ccccn3)CC2)cc(Cl)c2cccnc12,84% and 87%,31% and 18%,56% and 68%,2% and 1%,12% and 6%,28% and 35%,15% and 12%,97% and 98%,11% and 13%,8% and 11%
Cc1cnc(-c2cc(N3CCN(C(=O)CCS(C)(=O)=O)CC3)ncc2Cl)c(C)c1,85% and 75%,24% and 17%,67% and 73%,1%,,3% and 7%,14% and 25%,98%,8% and 9%,
CCc1cc2cc(NS(=O)(=O)c3ccc(C#N)cc3)ccc2n(CC)c1=O,66% and 87%,28% and 13%,64% and 80%,2%,9% and 6%,3%,33% and 12%,97%,6% and 5%,4%
Cc1nc2ccc(Oc3ccc(F)cc3)cc2c(=O)n1C[C@H]1CCCN(C(C)C)C1.Cl,65% and 78%,25% and 24%,59% and 58%,3% and 4%,58% and 25%,61% and 75%,35% and 21%,96% and 95%,15% and 17%,63% and 47%

# Same assay, conditions: human, 12 h, 10 µM, compound concentration 10 uM
row,SMILES,Total Cell Count
1,Oc1c(CN2CCN(c3ccccn3)CC2)cc(Cl)c2cccnc12,229 and 118
2,Cc1cnc(-c2cc(N3CCN(C(=O)CCS(C)(=O)=O)CC3)ncc2Cl)c(C)c1,258 and 88
3,CCc1cc2cc(NS(=O)(=O)c3ccc(C#N)cc3)ccc2n(CC)c1=O,220 and 139

# Same assay, conditions: human, 24 h, 1 µM, compound concentration 1 uM
SMILES,Population Apoptotic (%),Population Healthy Nuclei (%),Population Hoechst High Intensity Objects (%),Population Membrane Permeable-Phenotype (%),Population Mitochondria Different-Phenotype (%),Population Mitotic Cells (%),Population Normal (%),Population Pyknosed Nuclei (%),Population Tubulin-Different-Phenotype (%),Total Cell Count
Oc1c(CN2CCN(c3ccccn3)CC2)cc(Cl)c2cccnc12,88% and 100%,64% and 87%,1%,3% and 9%,2% and 3%,11% and 0%,98%,6% and 5%,2% and 7%,270 and 97
Cc1cnc(-c2cc(N3CCN(C(=O)CCS(C)(=O)=O)CC3)ncc2Cl)c(C)c1,80% and 90%,62% and 75%,2%,5% and 8%,3% and 5%,20% and 10%,97%,6% and 7%,2% and 8%,220 and 136
CCc1cc2cc(NS(=O)(=O)c3ccc(C#N)cc3)ccc2n(CC)c1=O,85% and 88%,61% and 75%,2% and 1%,9% and 7%,2% and 7%,14% and 11%,97% and 98%,8% and 7%,6% and 3%,335 and 126
Cc1nc2ccc(Oc3ccc(F)cc3)cc2c(=O)n1C[C@H]1CCCN(C(C)C)C1.Cl,78% and 80%,65% and 71%,4% and 2%,7% and 11%,5% and 9%,21% and 20%,95% and 97%,10% and 6%,4% and 8%,276 and 146

# Same assay, conditions: human, 24 h, 1 µM, compound concentration 1 uM
row,SMILES,Population Fragmented Nuclei (%)
1,Cc1cnc(-c2cc(N3CCN(C(=O)CCS(C)(=O)=O)CC3)ncc2Cl)c(C)c1,30% and 17%
2,CCc1cc2cc(NS(=O)(=O)c3ccc(C#N)cc3)ccc2n(CC)c1=O,29% and 16%
3,Cc1nc2ccc(Oc3ccc(F)cc3)cc2c(=O)n1C[C@H]1CCCN(C(C)C)C1.Cl,23% and 21%

# Same assay, conditions: human, 24 h, 10 µM, compound concentration 10 uM
SMILES,Population Apoptotic (%),Population Fragmented Nuclei (%),Population Healthy Nuclei (%),Population Hoechst High Intensity Objects (%),Population Membrane Permeable-Phenotype (%),Population Mitochondria Different-Phenotype (%),Population Mitotic Cells (%),Population Normal (%),Population Pyknosed Nuclei (%),Population Tubulin-Different-Phenotype (%)
Oc1c(CN2CCN(c3ccccn3)CC2)cc(Cl)c2cccnc12,90% and 100%,27% and 29%,63% and 58%,4% and 3%,10% and 9%,14% and 40%,9% and 0%,95% and 96%,9% and 12%,7% and 6%
Cc1cnc(-c2cc(N3CCN(C(=O)CCS(C)(=O)=O)CC3)ncc2Cl)c(C)c1,80% and 85%,20% and 21%,74% and 64%,2% and 0%,,2% and 1%,20% and 14%,97% and 99%,4% and 13%,0% and 7%
CCc1cc2cc(NS(=O)(=O)c3ccc(C#N)cc3)ccc2n(CC)c1=O,95% and 80%,23% and 14%,67% and 79%,3%,4% and 6%,2%,,96%,9% and 6%,1% and 2%
Cc1nc2ccc(Oc3ccc(F)cc3)cc2c(=O)n1C[C@H]1CCCN(C(C)C)C1.Cl,77% and 76%,25% and 22%,57% and 52%,4% and 6%,37% and 22%,63% and 62%,22% and 23%,95% and 93%,16% and 24%,47% and 40%

# Same assay, conditions: human, 24 h, 10 µM, compound concentration 10 uM
row,SMILES,Total Cell Count
1,Oc1c(CN2CCN(c3ccccn3)CC2)cc(Cl)c2cccnc12,238 and 127
2,Cc1cnc(-c2cc(N3CCN(C(=O)CCS(C)(=O)=O)CC3)ncc2Cl)c(C)c1,309 and 103
3,CCc1cc2cc(NS(=O)(=O)c3ccc(C#N)cc3)ccc2n(CC)c1=O,263 and 159

# Same assay, conditions: human, 48 h, 1 µM, compound concentration 1 uM
SMILES,Population Apoptotic (%),Population Fragmented Nuclei (%),Population Healthy Nuclei (%),Population Hoechst High Intensity Objects (%),Population Membrane Permeable-Phenotype (%),Population Mitochondria Different-Phenotype (%),Population Mitotic Cells (%),Population Normal (%),Population Pyknosed Nuclei (%),Population Tubulin-Different-Phenotype (%)
Oc1c(CN2CCN(c3ccccn3)CC2)cc(Cl)c2cccnc12,94% and 87%,25% and 14%,67% and 77%,3% and 1%,6% and 7%,3% and 1%,5% and 12%,96% and 98%,7%,3% and 5%
Cc1cnc(-c2cc(N3CCN(C(=O)CCS(C)(=O)=O)CC3)ncc2Cl)c(C)c1,78% and 95%,29% and 15%,63% and 73%,0% and 1%,3% and 4%,2% and 5%,,99% and 98%,7% and 10%,1% and 3%
CCc1cc2cc(NS(=O)(=O)c3ccc(C#N)cc3)ccc2n(CC)c1=O,89% and 84%,21% and 19%,70% and 73%,2% and 3%,6%,3% and 5%,10% and 15%,97% and 96%,8% and 6%,2% and 3%
Cc1nc2ccc(Oc3ccc(F)cc3)cc2c(=O)n1C[C@H]1CCCN(C(C)C)C1.Cl,84% and 93%,19%,69% and 72%,1% and 0%,7%,5%,15% and 6%,98% and 99%,10% and 7%,4% and 6%

# Same assay, conditions: human, 48 h, 1 µM, compound concentration 1 uM
row,SMILES,Total Cell Count
1,Oc1c(CN2CCN(c3ccccn3)CC2)cc(Cl)c2cccnc12,276 and 111
2,Cc1cnc(-c2cc(N3CCN(C(=O)CCS(C)(=O)=O)CC3)ncc2Cl)c(C)c1,325 and 184
3,CCc1cc2cc(NS(=O)(=O)c3ccc(C#N)cc3)ccc2n(CC)c1=O,450 and 192
4,Cc1nc2ccc(Oc3ccc(F)cc3)cc2c(=O)n1C[C@H]1CCCN(C(C)C)C1.Cl,371 and 213

# Same assay, conditions: human, 48 h, 10 µM, compound concentration 10 uM
SMILES,Population Apoptotic (%),Population Fragmented Nuclei (%),Population Healthy Nuclei (%),Population Hoechst High Intensity Objects (%),Population Membrane Permeable-Phenotype (%),Population Mitochondria Different-Phenotype (%),Population Mitotic Cells (%),Population Normal (%),Population Pyknosed Nuclei (%),Population Tubulin-Different-Phenotype (%)
Oc1c(CN2CCN(c3ccccn3)CC2)cc(Cl)c2cccnc12,96% and 100%,32% and 38%,57% and 42%,2% and 4%,11% and 12%,19% and 41%,3% and 0%,97% and 95%,10% and 19%,7% and 8%
Cc1cnc(-c2cc(N3CCN(C(=O)CCS(C)(=O)=O)CC3)ncc2Cl)c(C)c1,94% and 100%,11% and 22%,80% and 71%,1% and 3%,4% and 13%,2% and 7%,5% and 0%,98% and 96%,7% and 5%,2% and 7%
CCc1cc2cc(NS(=O)(=O)c3ccc(C#N)cc3)ccc2n(CC)c1=O,88% and 96%,18% and 15%,72% and 73%,3% and 2%,6% and 8%,2% and 3%,11% and 3%,96% and 97%,9% and 11%,3% and 7%
Cc1nc2ccc(Oc3ccc(F)cc3)cc2c(=O)n1C[C@H]1CCCN(C(C)C)C1.Cl,77% and 88%,29%,54% and 51%,5% and 8%,29% and 27%,36% and 41%,22% and 11%,94% and 91%,16% and 19%,23% and 35%

# Same assay, conditions: human, 48 h, 10 µM, compound concentration 10 uM
row,SMILES,Total Cell Count
1,Oc1c(CN2CCN(c3ccccn3)CC2)cc(Cl)c2cccnc12,275 and 144
2,CCc1cc2cc(NS(=O)(=O)c3ccc(C#N)cc3)ccc2n(CC)c1=O,387 and 248
